Laboratory results published in ChEMBL document CHEMBL3286372, “Design, synthesis and structure-activity relationship of novel semi-synthetic flavonoids as antiproliferative agents” (2014).

What was measured:
[1] = Growth inhibition of human OVCAR4 cells after 48 hrs by coulter counting analysis; format: functional; details: OVCAR-4, 48 h
Method in brief: (§1)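 Five-dose NCI-60 follow-up, 0.01–100 µM, made from DMSO stock in buffered saline (final DMSO <1%), in duplicate wells. Cells in RPMI 1640 with 10% FBS at 6×10^4 cells/ml, 37 °C, 5% CO2, 48 h. Cells diluted tenfold in saline, Coulter-counted and corrected for dilution. GI50, TGI and LC50 taken from log concentration–percent growth curves.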

[2] = Growth inhibition of human OVCAR8 cells after 48 hrs by coulter counting analysis; format: functional; details: OVCAR-8, 48 h; method in brief: as §1
SK-OV-3 = assay: Growth inhibition of human SKOV3 cells after 48 hrs by coulter counting analysis; format: functional; details: SK-OV-3, 48 h; method in brief: as §1
[3] = Growth inhibition of human RXF393 cells after 48 hrs by coulter counting analysis; format: functional; details: RXF 393, 48 h; method in brief: as §1
TK-10 = assay: Growth inhibition of human TK10 cells after 48 hrs by coulter counting analysis; format: functional; details: TK-10, 48 h
Method in brief: (§2)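 NCI five-dose screen, 0.01-100 µM, from DMSO stocks diluted in buffer saline (final DMSO <1%). Cells grown in RPMI 1640 + 10% FBS, seeded at 6×10^4 cells/ml, in duplicate wells. Exposure 48 h at 37 °C, 5% CO2. Cells diluted 10-fold in saline and counted by Coulter counter. GI50 derived from log concentration–percent growth inhibition curves. Controls carried matching PBS/saline/DMSO.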

[4] = Growth inhibition of human UO31 cells after 48 hrs by coulter counting analysis; format: functional; details: UO-31, 48 h; method in brief: as §2
PC-3 = assay: Growth inhibition of human PC3 cells after 48 hrs by coulter counting analysis; format: functional; details: PC-3, 48 h; method in brief: as §1
DU-145 = assay: Growth inhibition of human DU145 cells after 48 hrs by coulter counting analysis; format: functional; details: DU-145, 48 h
Method in brief: (§3)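 NCI five-dose screen at 0.01-100 µM, diluted from DMSO stocks in buffered saline (final DMSO <1%). Cells at 6×10^4 cells/ml in RPMI 1640 with 10% FBS, in duplicate wells, at 37 °C under 5% CO2 for 48 h. Cells diluted tenfold in saline and Coulter-counted. GI50, TGI and LC50 taken from log concentration-growth inhibition curves.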

MDA-MB-231 = assay: Growth inhibition of human MDA-MB-231 cells after 48 hrs by coulter counting analysis; format: functional; details: MDA-MB-231, 48 h; method in brief: as §3
[5] = Growth inhibition of human Hs 578T cells after 48 hrs by coulter counting analysis; format: functional; method in brief: as §3
[6] = Growth inhibition of human BT549 cells after 48 hrs by coulter counting analysis; format: functional; details: BT-549, 48 h; method in brief: as §3
T47D = assay: Growth inhibition of human T47D cells after 48 hrs by coulter counting analysis; format: functional; method in brief: as §1
MDA-MB-468 = assay: Growth inhibition of human MDA-MB-468 cells after 48 hrs by coulter counting analysis; format: functional; details: MDA-MB-468, 48 h; method in brief: as §1
[7] = target: Cyclin-dependent kinase 2/cyclin E1 (Homo sapiens) (UniProt P24864+P24941); assay: Inhibition of CDK2/Cyclin E1 (unknown origin) at 20 uM after 30 mins by scintillation counting analysis relative to control; format: protein-complex assay
Method in brief: (§4)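 Recombinant kinases, cloned, expressed and purified in-house. Radiometric ³³P-ATP assay with kinase at ~10-50 nM final and 1-5 µg peptide or protein substrate. Compound at 20 µM final, in duplicate. Reaction started by adding ATP, run 30 min at ambient temperature, then spotted on P81 phosphocellulose. Plates washed in 1% phosphoric acid and counted by scintillation. No-substrate blank subtracted. Result is mean % activity change versus DMSO control.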

[8] = target: Cyclin-dependent kinase 4/cyclin D1 (Homo sapiens) (UniProt P11802+P24385); assay: Inhibition of CDK4/Cyclin D1 (unknown origin) at 20 uM after 30 mins by scintillation counting analysis relative to control; format: protein-complex assay; method in brief: as §4
[9] = target: Glycogen synthase kinase-3 beta (Homo sapiens) (UniProt P49841); assay: Inhibition of GSK-3beta (unknown origin) at 20 uM after 30 mins by scintillation counting analysis relative to control; method in brief: as §4
Sequence of Glycogen synthase kinase-3 beta (Homo sapiens) (P49841 whole entry, looked up): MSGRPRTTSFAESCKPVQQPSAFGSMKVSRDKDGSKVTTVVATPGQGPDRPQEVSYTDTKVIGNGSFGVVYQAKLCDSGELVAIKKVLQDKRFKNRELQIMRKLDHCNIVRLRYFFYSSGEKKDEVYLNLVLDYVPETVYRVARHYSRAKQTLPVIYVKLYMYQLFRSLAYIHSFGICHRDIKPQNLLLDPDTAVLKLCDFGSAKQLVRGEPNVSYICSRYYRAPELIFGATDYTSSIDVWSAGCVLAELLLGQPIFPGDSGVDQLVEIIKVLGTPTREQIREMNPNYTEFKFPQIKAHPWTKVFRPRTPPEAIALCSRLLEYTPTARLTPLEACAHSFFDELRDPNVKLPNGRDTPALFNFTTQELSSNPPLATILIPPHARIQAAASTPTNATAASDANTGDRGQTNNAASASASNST

K562 = assay: Growth inhibition of human K562 cells after 48 hrs by coulter counting analysis; format: functional; details: K562, 48 h; method in brief: as §3
[10] = Growth inhibition of human MOLT4 cells after 48 hrs by coulter counting analysis; format: functional; details: MOLT-4, 48 h; method in brief: as §1
RPMI-8226 = assay: Growth inhibition of human RPMI8226 cells after 48 hrs by coulter counting analysis; format: functional; details: RPMI-8226, 48 h; method in brief: as §1
[11] = Growth inhibition of human EKVX cells after 48 hrs by coulter counting analysis; format: functional; method in brief: as §3
HOP-62 = assay: Growth inhibition of human HOP62 cells after 48 hrs by coulter counting analysis; format: functional; details: HOP-62, 48 h; method in brief: as §3
NCI-H322M = assay: Growth inhibition of human NCI-H322M cells after 48 hrs by coulter counting analysis; format: functional; method in brief: as §1
NCI-H460 = assay: Growth inhibition of human NCI-H460 cells after 48 hrs by coulter counting analysis; format: functional; details: NCI-H460, 48 h; method in brief: as §1
NCI-H522 = assay: Growth inhibition of human NCI-H522 cells after 48 hrs by coulter counting analysis; format: functional; details: NCI-H522, 48 h; method in brief: as §1
COLO 205 = assay: Growth inhibition of human COLO205 cells after 48 hrs by coulter counting analysis; format: functional; details: COLO 205, 48 h; method in brief: as §3
HCT-116 = assay: Growth inhibition of human HCT116 cells after 48 hrs by coulter counting analysis; format: functional; details: HCT-116, 48 h; method in brief: as §3
[12] = Growth inhibition of human HCT15 cells after 48 hrs by coulter counting analysis; format: functional; details: HCT-15, 48 h; method in brief: as §3
HT-29 = assay: Growth inhibition of human HT-29 cells after 48 hrs by coulter counting analysis; format: functional; details: HT-29, 48 h; method in brief: as §3
SW-620 = assay: Growth inhibition of human SW620 cells after 48 hrs by coulter counting analysis; format: functional; details: SW-620, 48 h; method in brief: as §1
SF-268 = assay: Growth inhibition of human SF268 cells after 48 hrs by coulter counting analysis; format: functional; details: SF-268, 48 h; method in brief: as §1
SNB-75 = assay: Growth inhibition of human SNB75 cells after 48 hrs by coulter counting analysis; format: functional; details: SNB-75, 48 h; method in brief: as §1
U-251 = assay: Growth inhibition of human U251 cells after 48 hrs by coulter counting analysis; format: functional; details: U-251, 48 h; method in brief: as §2
[13] = Growth inhibition of human LOXIMVI cells after 48 hrs by coulter counting analysis; format: functional; details: LOX IMVI; method in brief: as §3
Malme-3M = assay: Growth inhibition of human MALME-3M cells after 48 hrs by coulter counting analysis; format: functional; method in brief: as §3
M14 = assay: Growth inhibition of human M14 cells after 48 hrs by coulter counting analysis; format: functional; details: M14, 48 h; method in brief: as §3
[14] = Growth inhibition of human UACC257 cells after 48 hrs by coulter counting analysis; format: functional; details: UACC-257, 48 h; method in brief: as §2
IGROV-1 = assay: Growth inhibition of human IGROV1 cells after 48 hrs by coulter counting analysis; format: functional; details: IGROV-1, 48 h; method in brief: as §3
[15] = Growth inhibition of human OVCAR3 cells after 48 hrs by coulter counting analysis; format: functional; details: OVCAR-3, 48 h; method in brief: as §1

Row | Structure (SMILES) | GI50 [1] | GI50 [2] | GI50 (SK-OV-3) | GI50 [3] | GI50 (TK-10) | GI50 [4] | GI50 (PC-3) | GI50 (DU-145) | GI50 (MDA-MB-231) | GI50 [5] | GI50 [6] | GI50 (T47D) | GI50 (MDA-MB-468) | inhibition [7] | inhibition [8] | inhibition [9] | GI50 (K562) | GI50 [10] | GI50 (RPMI-8226) | GI50 [11] | also measured
1 | C=CCc1c2c(c(OC)c3ccoc13)C(=O)/C(=C/c1ccccc1OC)O2 | 3.34 µM | 3.87 µM | 5.45 µM | 2470 nM | 6.5 µM | 4.98 µM | 5.25 µM | 3.19 µM | 4.59 µM | 5.29 µM | 4.44 µM | 4.34 µM | 2460 nM | 0% | 9% | 56% | 3.51 µM | 3520 nM | 3.51 µM | 4.41 µM | GI50 (HOP-62): 4.98 µM; GI50 (NCI-H322M): 5.93 µM; GI50 (NCI-H460): 3.46 µM; GI50 (NCI-H522): 3160 nM; GI50 (COLO 205): 7.64 µM; GI50 (HCT-116): 3.29 µM; GI50 [12]: 3.6 µM; GI50 (HT-29): 3.98 µM; GI50 (SW-620): 4.24 µM; GI50 (SF-268): 3.73 µM; GI50 (SNB-75): 1440 nM; GI50 (U-251): 3530 nM; GI50 [13]: 3130 nM; GI50 (Malme-3M): 19.8 µM; GI50 (M14): 8.19 µM; GI50 [14]: 6.41 µM; GI50 (IGROV-1): 5.27 µM; GI50 [15]: 3280 nM
2 | COc1c(C(=O)/C=C/c2ccccc2)c(O)cc2occc12 | 5.4 µM | 3.63 µM | 14.1 µM | 3560 nM | 11.2 µM | 3.14 µM | 7.01 µM | 3.81 µM | 4.38 µM | 2.76 µM | 7.72 µM | 11.1 µM | 6770 nM | 1% | 13% | 28% | 4.43 µM | 3360 nM | 3.15 µM | 12.5 µM | GI50 (HOP-62): 11.3 µM; GI50 (NCI-H322M): 13.6 µM; GI50 (NCI-H460): 3.02 µM; GI50 (NCI-H522): 4290 nM; GI50 (COLO 205): 15.7 µM; GI50 (HCT-116): 3.72 µM; GI50 [12]: 5.25 µM; GI50 (HT-29): 6.34 µM; GI50 (SW-620): 3.52 µM; GI50 (SF-268): 4.05 µM; GI50 (SNB-75): 2420 nM; GI50 (U-251): 4390 nM; GI50 [13]: 1690 nM; GI50 (M14): 8.89 µM; GI50 [14]: 7.01 µM; GI50 (IGROV-1): 3.51 µM; GI50 [15]: 3760 nM
3 | C=CCc1c(O)c(C(=O)/C=C/c2ccc(Cl)cc2)c(OC)c2ccoc12 | 2.77 µM | 3.04 µM | 5.96 µM | 1720 nM | 3.62 µM | 2.88 µM | 3.81 µM | 3.85 µM | 4.3 µM | 4.02 µM | 3 µM | 3.29 µM | 2270 nM | 3% | 0% | 80% | 3.25 µM | 2610 nM | 3.04 µM | 7.23 µM | GI50 (HOP-62): 2.31 µM; GI50 (NCI-H322M): 4.88 µM; GI50 (NCI-H460): 3.2 µM; GI50 (NCI-H522): 1880 nM; GI50 (COLO 205): 4.44 µM; GI50 (HCT-116): 2.74 µM; GI50 [12]: 3.4 µM; GI50 (HT-29): 1.89 µM; GI50 (SW-620): 2.56 µM; GI50 (SF-268): 3.25 µM; GI50 (SNB-75): 2010 nM; GI50 (U-251): 2300 nM; GI50 [13]: 1630 nM; GI50 (Malme-3M): 2.74 µM; GI50 (M14): 5.08 µM; GI50 [14]: 2.39 µM; GI50 (IGROV-1): 3.46 µM; GI50 [15]: 1970 nM
4 | C=CCc1c(O)c(C(=O)/C=C/c2ccccc2)c(OC)c2ccoc12 | 2.89 µM | 3.13 µM | 8.08 µM | 1850 nM | 4.96 µM | 2.89 µM | 3.68 µM | 4.92 µM | 3.11 µM | 3.9 µM | 2.63 µM | 4.11 µM | 3070 nM | 0% | 0% | 38% | 2.87 µM | 2170 nM | 1.88 µM | 6.13 µM | GI50 (HOP-62): 5.32 µM; GI50 (NCI-H322M): 3.19 µM; GI50 (NCI-H460): 2.79 µM; GI50 (NCI-H522): 2150 nM; GI50 (COLO 205): 5.96 µM; GI50 (HCT-116): 3.03 µM; GI50 [12]: 2.91 µM; GI50 (HT-29): 3.01 µM; GI50 (SW-620): 3.32 µM; GI50 (SF-268): 2.8 µM; GI50 (SNB-75): 1390 nM; GI50 (U-251): 2360 nM; GI50 [13]: 1560 nM; GI50 (Malme-3M): 5.8 µM; GI50 (M14): 5.36 µM; GI50 [14]: 2.56 µM; GI50 (IGROV-1): 3.35 µM; GI50 [15]: 2460 nM
